Assay results: ChEMBL document CHEMBL2380249, “Synthesis and evaluation of Janus type nucleosides as potential HCV NS5B polymerase inhibitors” (Bioorg Med Chem Lett, 2013)

Assays:
[1] = system: Human immunodeficiency virus 1; assay: Antiviral activity against Human immunodeficiency virus 1 LAI infected in human PBMC; assay type: functional, organism-based; conditions: Human immunodeficiency virus 1, M:B_Lai
Procedure, shortened: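 HIV-1 LAI replication in primary human peripheral blood mononuclear cells, with AZT as positive control.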

[2] = Cytotoxicity against human HuH7 cells assessed as reduction in rRNA levels at 120 hrs by RT-PCR analysis; assay type: cell-based, Huh-7
[3] = Cytotoxicity against African green monkey Vero cells; assay type: cell-based; conditions: chlorocebus sabaeus
Hepatitis C virus = assay: Antiviral activity against Hepatitis C virus infected in human HuH7 cells; assay type: functional, organism-based, Hepacivirus hominis; conditions: Huh-7
Procedure, shortened: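 Subgenomic HCV replicon in Huh7 cells; HCV RNA extracted and amplified to measure inhibition of replication, with cytotoxicity determined in the same cells at the same time.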

[4] = Cytotoxicity against human PBMC; assay type: cell-based
[5] = Cytotoxicity against human CEM cells; assay type: cell-based; conditions: CEM (CCRF-CEM) cells

| SMILES | EC50 [1] [µM] | EC90 [1] [µM] | CC50 at 120 h [2] [µM] | CC50 [3] [µM] | EC50 (Hepatitis C virus) [µM] | EC90 (Hepatitis C virus) [µM] | CC50 [4] [µM] | CC50 [5] [µM] |
| --- | --- | --- | --- | --- | --- | --- | --- | --- |
| Nc1ncnc2c1c1c(=O)[nH]c(S)nc1n2[C@@H]1O[C@H](CO)[C@@H](O)[C@H]1O | 9.6 | 30.2 | > 10 | 43.1 | > 10 | > 10 | 2.9 | 8.2 |
| C[C@@]1(O)[C@H](O)[C@@H](CO)O[C@H]1n1c2ncnc(N)c2c2c(=O)[nH]c(S)nc21 | > 100 | > 100 | > 10 | > 100 | > 10 | > 10 | > 100 | > 100 |
| C[C@@]1(O)[C@H](O)[C@@H](CO)O[C@H]1n1c2ncnc(N)c2c2c(N)ncnc21 | ≥ 100 | ≥ 100 | > 10 | > 100 | > 10 | > 10 | > 100 | > 100 |
| Nc1nc2c(c(=O)[nH]1)c1c(N)ncnc1n2[C@@H]1O[C@H](CO)[C@@H](O)[C@H]1O | 9.4 | 24 | < 10 | 63.1 | 3 | 22.5 | 3.1 | 20.2 |
| C[C@@]1(O)[C@H](O)[C@@H](CO)O[C@H]1n1c2ncnc(N)c2c2c(=O)[nH]c(N)nc21 | 3.3 | > 100 | 3 | > 100 | 3 | 17.9 | 92.1 | 36.5 |
| CCOC(=O)[C@H](C)NP(=O)(OC[C@H]1O[C@@H](n2c3ncnc(N)c3c3c(N)ncnc32)[C@](C)(O)[C@@H]1O)Oc1ccccc1 (stereo partly specified) | – | – | > 10 | – | > 10 | > 10 | – | – |
| C[C@@]1(O)[C@H](O)[C@@H](CO)O[C@H]1n1c2ncnc(N)c2c2c(=O)[nH]c(=O)[nH]c21 | > 100 | > 100 | > 10 | > 100 | > 10 | > 10 | > 100 | > 100 |
| Nc1ncnc2c1c1c(N)ncnc1n2[C@@H]1O[C@H](CO)[C@@H](O)[C@H]1O | > 100 | > 100 | > 10 | 82.5 | > 10 | > 10 | 53.8 | 29.5 |
| Cc1cn([C@H]2C[C@H](N=[N+]=[N-])[C@@H](CO)O2)c(=O)[nH]c1=O [ZIDOVUDINE] | – | 0.028 | > 10 | 53 | > 10 | > 10 | > 100 | 14.3 |
